Drawing on ChEMBL document CHEMBL4513216, “Probing the Open Global Health Chemical Diversity Library for Multistage-Active Starting Points for Next-Generation Antimalarials” (ACS Infect Dis, 2020), this text covers cytotoxicity for 96 compounds.

Molecules are shown by their SMILES.

The nature of the data set: Toxicity liver stage against HepG2, at 10uM. In kind it is cell-based. Details: test concentration 10 uM, cell line HepG2-A16-CD81EGFP. Particulars: human, HepG2-A16-CD81EGFP cells; read-out: INHIBITION
The method, boiled down: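 Uninfected HepG2-A16-CD81EGFP cells, 3 × 10^3 per well, 1536-well, plated on prespotted compound at 10 μM final, parasite-free screening media added to match infected plates; puromycin 10 μM positive, DMSO 0.5% negative; run in parallel with 48 h PbLuc assay at 37 °C, 5% CO2; viability by CellTiter-Glo luminescence, normalized to controls.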
For `O=C1N[C@@H]2CCN(C(=O)C3CCC3)[C@@H]2C(=O)N1c1ccc(F)cc1`, the cytotoxicity at 10 µM was -6.43%.

`CO[C@H]1COCCN(C(=O)c2cc(C)oc2C(F)(F)F)C1`: the cytotoxicity at 10 µM was -12.1%. For `CN1C[C@H](O)C[C@H]1c1nc(-c2ccc(OC(F)(F)F)cc2)no1`, the cytotoxicity at 10 µM is -12.2%. For `COCCNC(=O)N1CCN(C(=O)c2nsc3ccc(C)cc23)CC1` the value was 7%; for `CCOCCNC(=O)c1cccnc1N1CCCC1c1ccccn1` (stereo unspecified), 4.65%; for `O=C(C1CC(=O)N(c2n[nH]c3cc(Br)ccc23)C1)N1CCOCC1` (stereo unspecified), -3.27%. For `O=c1n(Cc2cccc(F)c2)nc2ncccn12` the value was -7.9%; for `Cn1cnc2c1C(C(=O)N1CCOCC1)N(C(=O)c1ccccc1)CC2` (stereo unspecified), -0.388%.

`Cc1cccc(S(=O)(=O)N2C[C@@H]3OCCN(C(C)C)[C@@H]3C2)c1`: the cytotoxicity at 10 µM is 7.64%.

As for `O=C(Nc1ccccc1)C1=NOC2(CCCN(C(=O)C3CCCC3)C2)C1` (stereo unspecified), the cytotoxicity at 10 µM was 4.88%. For `CC(C)(C)CC(=O)N1CCCC2(CC(C(=O)Nc3ccccc3)=NO2)C1` (stereo unspecified), the cytotoxicity at 10 µM was -6.63%. Consider `O=C(O)c1ccc2c(c1)C1(CCCCC1)CN2C(=O)c1ccnnc1`, for which the cytotoxicity at 10 µM worked out at 3.59%. As for `O=C1CC(c2cccs2)Cc2[nH]c(=O)ccc21` (stereo unspecified), the figure is 0.185%; as for `O=C(NCc1ccco1)N1CCCCC1c1nc(-c2ccncc2)no1` (stereo unspecified), -7.92%. Regarding `CC(C)CNC(=O)CSC1CCc2ccccc2NC1=O` (stereo unspecified), the cytotoxicity at 10 µM was -2.38%. Turning to `COCC1c2nnn(CC3CC3)c2CCN1C(=O)c1cccc(F)c1` (stereo unspecified), the cytotoxicity at 10 µM was -8.31%. For `FC(F)(F)c1cc(N2CCc3ncnc(NC4CC4)c3CC2)ncn1` the value was 1.79%; for `CCOC(=O)c1sc(NC(=O)COC)c(C#N)c1C`, 7.61%; for `N#Cc1c(N2CCOCC2)nsc1-c1cccnc1`, 17%. For `Cc1cc(C(=O)NCc2c(C)nn(C)c2C)nc(N2CCCC2)n1` the value was 7.05%.

For `O=C(Cn1cc(I)cn1)N1CCCC1`, the cytotoxicity at 10 µM was -0.653%.

On to `Cc1cc(NC2CC3(CCN(Cc4csc(C)n4)C3)C2)ncn1` (stereo unspecified), for which the cytotoxicity at 10 µM is -2.34%. For `Cc1cc(-c2ccc(=O)n(C3CCN(C(=O)C4CCC4)CC3)n2)c(C)o1` the value was 4.22%. For the compound `COCCNc1cccc(C2CCCN2)n1` (stereo unspecified), the cytotoxicity at 10 µM was -25.9%. As for `Cn1nccc1C(=O)N1CCCC1c1[nH]ncc1C(N)=O` (stereo unspecified), the figure is -15.2%; as for `O=C(CCn1ccnc1)N1C[C@@H](O)[C@H](Oc2cccc(F)c2)C1`, -21.6%. Consider `O=C(C1CCCC1)N1CCC(c2ncc3c(n2)CCNC3)C1` (stereo unspecified), for which the cytotoxicity at 10 µM is -15.3%.

For `Cc1ccc2c(c1)C(=O)NCC1(CCN(C(=O)c3cnccn3)CC1)O2`, the cytotoxicity at 10 µM was -15.8%. For `Cc1cnn(CC2CCN(CC(O)c3ccccc3F)CC2)c1` (stereo unspecified) the value was -5.18%; for `Cc1ccc(CN(Cc2cc(=O)n3cccc(C)c3n2)C(C)C)o1`, 7.65%; for `Cc1nc(C(NC(=O)c2cc(C(C)C)[nH]n2)c2ccccc2)n[nH]1` (stereo unspecified), 11.6%.

Take `CCC(=O)Nc1nnc2n(Cc3cccc(OC)c3)[nH]c(C)c1-2`: the cytotoxicity at 10 µM was -9.24%. As for `COc1cc(F)cc(CNC(=O)Nc2ccn(CC(F)F)n2)c1`, the figure is -2.21%; as for `CCOC(=O)CCNC(=O)c1cccc2ccc(C)nc12`, -5.15%. For `NC(=O)CN(Cc1ncc(-c2ccccc2)o1)C1CCCC1` the value was -4.3%; for `Cc1ccc(C(=O)N(Cc2cccc(F)c2)C2CC2)c(=O)[nH]1`, -4.86%; for `Cc1cnn(CCC(=O)N(CC2CN(C)CCO2)c2nccs2)c1` (stereo unspecified), -5.82%. For `COc1c(F)cc(NC(=O)NCc2nncn2C2CC2)cc1F` the value was -4.7%. For the compound `C[S+]([O-])c1nncn1CC(=O)c1cccc(Br)c1` (stereo unspecified), the cytotoxicity at 10 µM is 1.08%. As for `O=C(NS(=O)(=O)c1cc(Cl)ccc1Cl)c1cccc2c1OCCO2`, the figure is 10.3%. As for `CCCc1nc(C)c(C(=O)NC2CCN(CC(N)=O)CC2)s1`, the figure is -6.3%; as for `CN(C(=O)C1(C#N)CCCCC1)c1nccs1`, 0.658%.

For `Cc1cc(CNC(=O)NCc2cccs2)ccc1S(C)(=O)=O`, the cytotoxicity at 10 µM is -6.97%. As for `Cc1nccc(CNS(=O)(=O)N2CCCC2c2ccc(C)o2)n1` (stereo unspecified), the figure is -5.88%. For `CN(C(=O)NCCCNc1ccccn1)C1CCS(=O)(=O)C1` (stereo unspecified) the value was 4.67%; for `Cc1ccoc1C(=O)N(CCN(C)C)Cc1ccccn1`, -5.47%; for `CN(C)C(=O)Cc1ccccc1NCc1cc(C#N)ccc1F`, 48.1%. For `CC(C)NC(=O)CS(=O)(=O)c1cc2c(cc1Cl)OCCO2` the value was -2.46%. For the compound `CCCC(=O)N(C)c1cc(C#N)c2ccccc2n1`, the cytotoxicity at 10 µM is -7.55%. For `Cn1ncc2c1CCCC2NCc1ccc(OCc2cccnc2)cc1` (stereo unspecified) the value was 4.13%; for `CN(CCCc1cc(-c2ccc(F)cc2)n(C)n1)CC(=O)NC(N)=O`, 1.04%. `CCOC1CCN(C(=O)c2c(Cl)c3ccccc3n2C)CC1`: the cytotoxicity at 10 µM came out at 6.56%. As for `O=C(NCCCn1nc2ccccn2c1=O)NC1CCC(O)CC1` (stereo unspecified), the figure is -12.8%.

As for `CC(=O)N(C)Cc1ncn2c1CN(C(=O)CC1CC1)CCC2`, the cytotoxicity at 10 µM is -110%. For `CN(C)c1ccnc(-c2ccnc3c2ccn3C)n1` the value was 20.2%. As for `CCn1c(N)nc2cc(C(=O)N3CCN(CC(F)(F)F)CC3)cnc21`, the figure is -2.03%; as for `CC(C)N1CCCC(C(=O)NCCc2csc(-c3ccncc3)n2)C1` (stereo unspecified), -17.4%; as for `CCN(CCn1cccn1)Cc1nc(-c2ccoc2)oc1C`, -5.48%. As for `Cc1cc(C2CCCN2Cc2cccc(C(=O)Nc3nccs3)c2)no1` (stereo unspecified), the figure is -4.12%. For the compound `CN1CSC[C@H]1C(=O)N1CCN(Cc2cccc(Cl)c2)CC1`, the cytotoxicity at 10 µM was -4.28%.

In the case of `CN(Cc1ncc[nH]1)CC1CCOc2ccccc2C1` (stereo unspecified), the cytotoxicity at 10 µM is -1.93%.

With `CC(=O)Nc1ccc(-c2cn(CCn3c(C)cc(C)nc3=O)nn2)cc1`, the cytotoxicity at 10 µM turned out to be 5.03%.

In the case of `O=C(NCCc1nc(C2CC2)no1)[C@H]1CNC[C@H](C(=O)N2CCCC2)C1`, the cytotoxicity at 10 µM was -107%. With `Cn1nccc1CCNC(=O)[C@H]1CNC[C@H](C(=O)N2CCCC2)C1`, the cytotoxicity at 10 µM was -133%.

As to `CCN(CC)S(=O)(=O)N1CCCC(c2cccc(C(=O)O)c2)C1` (stereo unspecified), the cytotoxicity at 10 µM was -10%. As for `CN(Cc1ccco1)C(=O)C1CSCN1C(=O)c1cccs1` (stereo unspecified), the figure is -7.81%; as for `c1ccc(Cc2nnc(CN3CCc4cncnc4C3)o2)cc1`, -4.48%; as for `NC(=O)NCC1CCCCN1Cc1nc(-c2ccco2)no1` (stereo unspecified), -6.06%. On to `CN(Cc1noc(C2CC2)n1)C1CCN(Cc2cccc(F)c2F)C1` (stereo unspecified), for which the cytotoxicity at 10 µM was -13%. For `CCc1ncncc1C(=O)N1CCCC(n2nc(C)nc2C)C1` (stereo unspecified), the cytotoxicity at 10 µM was -6.54%. As for `CN(C)C1CCN(C(=O)Cc2csc(-c3ncccn3)n2)CC1`, the figure is -0.279%. For `CC(C)N(C(=O)CN(C)C1CCc2ccccc21)C(C)C` (stereo unspecified) the value was -9.3%.

On to `O=C(Cc1n[nH]c2ccccc12)N1CCCCC1Cn1cccn1` (stereo unspecified), for which the cytotoxicity at 10 µM was -14.8%. For `COc1ccc(C(=O)N2CCC(Nc3cccnn3)CC2)c(F)c1` the value was -8.96%. For `CCCc1nc(CNC(C)Cn2cccn2)cs1` (stereo unspecified) the value was -12.5%; for `Cc1noc(C(C)C)c1C(=O)NCCN1CCOCC1`, -8.73%. `CC(=O)N1CCCN(C(=O)NCCOc2ccc3c(c2)OCO3)CC1`: the cytotoxicity at 10 µM was -14.9%. `CC(NC(=O)CCC1CCCCC1)c1nnc2n1CCC2` (stereo unspecified): the cytotoxicity at 10 µM is -27.1%. For `CN(C)c1ccc(C(=O)N2CCCN(Cc3cscn3)CC2)nn1` the value was -9.39%; for `Cc1nc(CN2CCOC(Cn3cccn3)C2)nc2ccccc12` (stereo unspecified), -24.8%; for `Cc1csc(CNC(=O)N(C)Cc2ccc3c(c2)OCO3)n1`, -4.31%. As for `CCc1nc(CN2CCCN(C(=O)c3cn[nH]c3C)CC2)cs1`, the figure is -2.97%; as for `CC(C)c1cc(C(=O)NCCn2nc3ccccn3c2=O)n[nH]1`, -8.5%. `Cc1nc(CN(C)C2CCCN(c3cccnn3)C2)no1` (stereo unspecified): the cytotoxicity at 10 µM was -7.1%.

Regarding `CCOC(=O)N1CCC(C(=O)c2cc(F)ccc2F)CC1`, the cytotoxicity at 10 µM is -8.11%. For `CN(Cc1cccnc1)[C@@H]1CN(C(=O)CC2CC2)[C@@H]2CCCO[C@H]12` the value was 7.86%.

For `Cn1nc(CN2CCCC2)c2c1CN(C(=O)c1cccnc1)CC2`, the cytotoxicity at 10 µM was -146%.

As for `CC(C)N(C)Cc1cnc2n1CCN(S(=O)(=O)c1ccccc1)C2`, the cytotoxicity at 10 µM is -1.72%. As for `Fc1ccc(CN2CCO[C@H]3[C@H](OCC4CC4)CC[C@@H]32)cc1`, the figure is -5.34%. For `CCCC(=O)N1C[C@@H]2CCN(c3cnccn3)C[C@@H]2C1` the value was -1.48%; for `COCC(=O)N1CC[C@@H](OCC2CC2)[C@@H]1Cc1cccnc1`, -4.92%.

In the case of `O=C(Cc1ccccn1)N1C[C@H](OCc2cccnc2)[C@H]2COC[C@H]21`, the cytotoxicity at 10 µM was 12.3%. Turning to `CCOc1ncnc2c1CCN(C(=O)NCc1cccnc1)CC2`, the cytotoxicity at 10 µM was -127%. As for `Cc1ccc(NCc2cncc3c2CCN(Cc2ccccn2)C3)nn1`, the figure is -6.4%; as for `O=C(Cc1cccs1)N1C[C@@H]2OCCN(CC3CCCC3)[C@@H]2C1`, -4.75%. With `O=C(c1cc(F)cc(Cl)c1)N1C[C@H]2CC[C@@H](C1)N(Cc1ccccc1)C2`, the cytotoxicity at 10 µM is -128%.
